Reference: ChEMBL document CHEMBL1123462, “Indolo[2,1-c][1,4]benzodiazepines: a new class of antiallergic agents” (J Med Chem, 1986)

Columns and labels:
Assay type in all cases: functional
[1] = tested on: Rattus norvegicus; experiment: Compound was tested for the inhibition of rat passive cutaneous anaphylaxis (PCA) at 10 mg/kg dose ip (1h pretreatment); conditions: route intraperitoneal
[2] = tested on: Rattus norvegicus; experiment: Compound was tested for the inhibition of rat passive cutaneous anaphylaxis (PCA) at 10 mg/kg dose ip; conditions: route intraperitoneal
[3] = tested on: Rattus norvegicus; experiment: Compound was tested for the inhibition of rat passive cutaneous anaphylaxis (PCA) administered intraperitoneally; conditions: ip
Summary of the method: (§1)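 Male Sprague-Dawley rats were given 0.05 mL of high-titer IgE rat anti-ovalbumin antiserum intradermally. 24 h later: iv ovalbumin plus Evans Blue in saline, with simultaneous intradermal serotonin and histamine. Drug given ip 1 h before antigen. At 30 min, skin was reflected and wheal size and colour scored against a chart. %inhibition = (1 − mean treated/mean control score)×100. Dunnett's test, p ≤ 0.05.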

[4] = tested on: Rattus norvegicus; experiment: Compound was tested for the inhibition of rat passive cutaneous anaphylaxis (PCA) at 0.37 mg/kg dose ip (1h pretreatment); conditions: route intraperitoneal; summary of the method: as §1
[5] = tested on: Cavia porcellus; experiment: Compound was tested for the inhibition of guinea pig active lung anaphylaxis (ALA) at 0.01 mg/kg iv
Summary of the method: (§2)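 Guinea pigs were sensitized with egg albumin 1 mg sc plus Bordetella pertussis vaccine adjuvant. Two weeks later: pentobarbital 65 mg/kg ip, then trachea, jugular vein and carotid cannulated. Drug given iv before an iv egg albumin challenge (0.5 mg/kg). Airway resistance (bronchoconstriction) and arterial pressure monitored. %inhibition given as mean ± SE; ED50 iv with 95% confidence limits.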

[6] = tested on: Cavia porcellus; experiment: Compound was tested for the inhibition of guinea pig active lung anaphylaxis (ALA) administered intravenously; conditions: iv; summary of the method: as §2
[7] = tested on: Cavia porcellus; experiment: Inhibition of guinea pig ALA at a dose of 1 mg/kg after 1 hr postdosing intraperitoneally 1 h; conditions: ip, route intraperitoneal
Summary of the method: (§3)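 Guinea pigs were sensitized with egg albumin 1 mg sc plus pertussis vaccine adjuvant. Two weeks later they were anesthetized (pentobarbital 65 mg/kg ip) and cannulated. Drug was given ip or orally at 1 mg/kg. Challenge with egg albumin 0.5 mg/kg iv at 1, 7, 8 or 24 h post-dose, with bronchoconstriction measured. %inhibition given as mean ± SD.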

[8] = tested on: Cavia porcellus; experiment: Inhibition of guinea pig ALA at a dose of 1 mg/kg after 1 hr postdosing orally 1 h; conditions: route oral; summary of the method: as §3
[9] = tested on: Cavia porcellus; experiment: Inhibition of guinea pig ALA at a dose of 1 mg/kg after 24 hr postdosing intraperitoneally; conditions: ip, route intraperitoneal; summary of the method: as §3
[10] = tested on: Cavia porcellus; experiment: Inhibition of guinea pig ALA at a dose of 1 mg/kg after 24 hr postdosing orally; conditions: route oral; summary of the method: as §3
[11] = tested on: Cavia porcellus; experiment: Inhibition of guinea pig ALA at a dose of 1 mg/kg after 7 hr postdosing intraperitoneally; conditions: ip, route intraperitoneal; summary of the method: as §3
[12] = tested on: Cavia porcellus; experiment: Inhibition of guinea pig ALA at a dose of 1 mg/kg after 8 hr postdosing orally; conditions: route oral; summary of the method: as §3
[13] = tested on: Rattus norvegicus; experiment: Compound was tested […] for the inhibition of serotonin release in rat peritoneal cell
[14] = tested on: Rattus norvegicus; experiment: Compound was tested for percent inhibition, at 0.37 mg/kg administered intraperitoneally against histamine; conditions: ip, route intraperitoneal; summary of the method: as §1
[15] = tested on: Rattus norvegicus; experiment: Compound was tested for percent inhibition, at 0.37 mg/kg administered intraperitoneally against serotonin by Dunnett's test; conditions: ip, route intraperitoneal; summary of the method: as §1
[16] = tested on: Rattus norvegicus; experiment: Compound was tested for percent inhibition, at 3.3 mg/kg administered intraperitoneally against histamine by Dunnett's test; conditions: ip, route intraperitoneal; summary of the method: as §1
[17] = tested on: Rattus norvegicus; experiment: Compound was tested for percent inhibition, at 3.3 mg/kg administered intraperitoneally against rat passive cutaneous anaphylaxis by Dunnett's test; conditions: ip, route intraperitoneal; summary of the method: as §1
[18] = tested on: Rattus norvegicus; experiment: Compound was tested for percent inhibition, at 3.3 mg/kg administered intraperitoneally against serotonin by Dunnett's test; conditions: ip, route intraperitoneal; summary of the method: as §1

`c1ccc2c(c1)Cn1c(cc3ccccc31)C(N1CCCCC1)=N2` gave an inhibition in vivo at 10 mg/kg [1] of 27.4%.

With `OC1CCN(C2=Nc3ccccc3Cn3c2cc2ccccc23)CC1` the inhibition in vivo at 10 mg/kg [1] was 40.2%.

In the case of `O=C1Nc2ccccc2Cn2c1cc1ccccc12`, the inhibition in vivo at 10 mg/kg [2] is reported as 23.2%.

Work on `CCCCN1CCN(C2=Nc3ccccc3Cn3c2cc2ccccc23)CC1` yielded an ED50 [3] of 1.32 mg/kg and an inhibition in vivo at 0.37 mg/kg [4] of 39.9%.

`CCOC(=O)N1CCN(C2=Nc3ccccc3Cn3c2cc2ccccc23)CC1` gave an ED50 [3] of 0.67 mg/kg and an inhibition in vivo at 0.37 mg/kg [4] of 38.7%.

For `CN1CCN(C2=Nc3ccccc3Cn3c2cc2ccccc23)CC1`, the inhibition in vivo at 0.01 mg/kg [5] was 41%, the ED50 [6] was 0.01 mg/kg and the inhibition in vivo at 1 mg/kg [7] was 74%. The inhibition in vivo at 1 mg/kg [8] was 51%, the inhibition in vivo at 1 mg/kg [9] was 26% and the inhibition in vivo at 1 mg/kg [10] was 61%. It also gave an inhibition in vivo at 1 mg/kg [11] of 75%, an inhibition in vivo at 1 mg/kg [12] of 87% and an ED50 [3] of 0.19 mg/kg. It also gave an IC50 [13] of 15.9 µM, an inhibition in vivo at 0.37 mg/kg [14] of 58.2% and an inhibition in vivo at 0.37 mg/kg [15] of 50.9%. It also gave an inhibition in vivo at 3.3 mg/kg [16] of 63.3%, an inhibition in vivo at 3.3 mg/kg [17] of 100% and an inhibition in vivo at 3.3 mg/kg [18] of 65.9%. It also gave an inhibition in vivo at 0.37 mg/kg [4] of 93.6%.
